ChEMBL document CHEMBL4480442, “Phloroglucinols with Immunosuppressive Activities from the Fruits of Eucalyptus globulus” (J Nat Prod, 2019)
The source made the active and inactive calls. No cut-off for these calls is given here.

Experiments:
[1] = […], ratio of CC50 for BALB/c mouse lymph node cells to IC50 for immunosuppressive activity in BALB/c mouse lymph node cells assessed as inhibition of concanavalin A stimulated T-cell proliferation
[2] = Cytotoxicity against BALB/c mouse lymph node cells assessed as reduction in cell viability measured after 48 hrs by CCK8 assay; assay type: cell-based
[3] = Immunosuppressive activity in BALB/c mouse lymph node cells assessed as inhibition of concanavalin A stimulated T-cell proliferation measured after 48 hrs by CCK8 assay; assay type: functional
[4] = Immunosuppressive activity in concanavalin A stimulated BALB/c mouse lymph node cells assessed as induction of apoptosis by measuring necrotic cells at 1 uM measured after 48 hrs by Annexin-V/propidium iodide staining based flow cytometry (reference value: 0%); assay type: functional
[5] = Immunosuppressive activity in concanavalin A stimulated BALB/c mouse lymph node cells assessed as induction of apoptosis by measuring late apoptotic cells at 10 uM measured after 48 hrs by Annexin-V/propidium iodide staining based flow cytometry (reference value: 0.2%); assay type: functional
[6] = Immunosuppressive activity in concanavalin A stimulated BALB/c mouse lymph node cells assessed as induction of apoptosis by measuring early apoptotic cells at 20 uM measured after 48 hrs by Annexin-V/propidium iodide staining based flow cytometry (reference value: 0.1%); assay type: functional
[7] = Immunosuppressive activity in concanavalin A stimulated BALB/c mouse lymph node cells assessed as induction of apoptosis by measuring viable cells at 10 uM measured after 48 hrs by Annexin-V/propidium iodide staining based flow cytometry (reference value: 99.7%); assay type: functional
[8] = biological target: RAC-alpha serine/threonine-protein kinase (Mus musculus) (UniProt P31750); experiment: Inhibition of AKT phosphorylation in concanavalin A stimulated BALB/c mouse lymph node cells assessed as IL4 level at 1 uM measured after 48 hrs by ELISA (reference value: 142.4 +/- 12.4 pg/ml)
Sequence of RAC-alpha serine/threonine-protein kinase (Mus musculus) (P31750 whole entry): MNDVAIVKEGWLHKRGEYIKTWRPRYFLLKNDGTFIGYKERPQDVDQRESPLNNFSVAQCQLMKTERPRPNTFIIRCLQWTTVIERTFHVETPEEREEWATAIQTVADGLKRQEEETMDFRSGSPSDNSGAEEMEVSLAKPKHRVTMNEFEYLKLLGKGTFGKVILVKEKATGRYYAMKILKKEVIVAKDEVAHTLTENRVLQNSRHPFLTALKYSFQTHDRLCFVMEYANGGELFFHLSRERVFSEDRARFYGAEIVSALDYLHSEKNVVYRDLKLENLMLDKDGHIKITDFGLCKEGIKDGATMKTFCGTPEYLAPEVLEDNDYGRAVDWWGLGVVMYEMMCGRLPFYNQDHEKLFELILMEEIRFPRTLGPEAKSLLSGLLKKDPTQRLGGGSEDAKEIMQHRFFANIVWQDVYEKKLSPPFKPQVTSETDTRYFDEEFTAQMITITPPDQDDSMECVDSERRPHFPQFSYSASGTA

[9] = Immunosuppressive activity in concanavalin A stimulated BALB/c mouse lymph node cells assessed as induction of apoptosis by measuring viable cells at 1 uM measured after 48 hrs by Annexin-V/propidium iodide staining based flow cytometry (reference value: 99.7%); assay type: functional
[10] = Immunosuppressive activity in concanavalin A stimulated BALB/c mouse lymph node cells assessed as induction of apoptosis by measuring late apoptotic cells at 1 uM measured after 48 hrs by Annexin-V/propidium iodide staining based flow cytometry (reference value: 0.2%); assay type: functional
[11] = organism: Mus musculus; experiment: Immunosuppressive activity in concanavalin A stimulated BALB/c mouse lymph node cells assessed as increase in cytochrome c levels in cytoplasm at 1 to 20 uM measured after 48 hrs by Western blotting analysis; assay type: functional
How it was run: (§1)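 Mouse […] cells, 2 × 10^6 cells/well, ConA (5 μg/mL) with compound at 1, 10, 20 μM for 48 h; cells washed with PBS, protein extracted and Western blotted; band densities quantified as Bax/Bcl-2 ratio and cytoplasmic/mitochondrial cytochrome c ratio; three independent experiments, means ± SEM.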

[12] = Immunosuppressive activity in concanavalin A stimulated BALB/c mouse lymph node cells assessed as induction of apoptosis by measuring necrotic cells at 20 uM measured after 48 hrs by Annexin-V/propidium iodide staining based flow cytometry (reference value: 0%); assay type: functional
[13] = Immunosuppressive activity in concanavalin A stimulated BALB/c mouse lymph node cells assessed as induction of apoptosis by measuring viable cells at 20 uM measured after 48 hrs by Annexin-V/propidium iodide staining based flow cytometry (reference value: 99.7%); assay type: functional
[14] = organism: Mus musculus; experiment: Immunosuppressive activity in BALB/c mouse lymph node cells assessed as inhibition of concanavalin A stimulated T-cell proliferation at 1 to 20 uM measured after 48 hrs by CCK8 assay; assay type: functional
[15] = biological target: RAC-alpha serine/threonine-protein kinase (Mus musculus) (UniProt P31750); experiment: Inhibition of AKT phosphorylation in concanavalin A stimulated BALB/c mouse lymph node cells at 20 uM measured after 48 hrs by Western blotting analysis
[16] = Immunosuppressive activity in concanavalin A stimulated BALB/c mouse lymph node cells assessed as induction of apoptosis by measuring necrotic cells at 10 uM measured after 48 hrs by Annexin-V/propidium iodide staining based flow cytometry (reference value: 0%); assay type: functional
[17] = organism: Mus musculus; experiment: Immunosuppressive activity in concanavalin A stimulated BALB/c mouse lymph node cells assessed as caspase-9 activation at 1 to 20 uM measured after 48 hrs; assay type: functional
[18] = organism: Mus musculus; experiment: Immunosuppressive activity in concanavalin A stimulated BALB/c mouse lymph node cells assessed as caspase-3 activation at 1 to 20 uM measured after 48 hrs; assay type: functional
[19] = organism: Mus musculus; experiment: Immunosuppressive activity in BALB/c mouse lymph node cells assessed as inhibition of concanavalin A stimulated T-cell proliferation by measuring increase in LDH release at 1 to 20 uM; assay type: functional
[20] = biological target: RAC-alpha serine/threonine-protein kinase (Mus musculus) (UniProt P31750); experiment: Inhibition of AKT phosphorylation in concanavalin A stimulated BALB/c mouse lymph node cells assessed as IL4 level at 20 uM measured after 48 hrs by ELISA (reference value: 142.4 +/- 12.4 pg/ml)
How it was run: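 ELISA for IL-4 or IFN-γ in culture medium: BALB/c […] cells, 2 × 10^6 cells/well, stimulated with ConA (5 μg/mL) with compound at 1, 10, 20 μM for 48 h; absorbance at 450 nm; means ± SEM of three independent experiments.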

[21] = biological target: RAC-alpha serine/threonine-protein kinase (Mus musculus) (UniProt P31750); experiment: Inhibition of AKT phosphorylation in concanavalin A stimulated BALB/c mouse lymph node cells assessed as IL4 level at 10 uM measured after 48 hrs by ELISA (reference value: 142.4 +/- 12.4 pg/ml)
[22] = biological target: RAC-alpha serine/threonine-protein kinase (Mus musculus) (UniProt P31750); experiment: Inhibition of AKT phosphorylation in concanavalin A stimulated BALB/c mouse lymph node cells assessed as IFNgamma level at 20 uM measured after 48 hrs by ELISA (reference value: 575.9 +/- 8.2 pg/ml)
[23] = biological target: RAC-alpha serine/threonine-protein kinase (Mus musculus) (UniProt P31750); experiment: Inhibition of AKT phosphorylation in concanavalin A stimulated BALB/c mouse lymph node cells assessed as IFNgamma level at 1 uM measured after 48 hrs by ELISA (reference value: 575.9 +/- 8.2 pg/ml)
[24] = Immunosuppressive activity in concanavalin A stimulated BALB/c mouse lymph node cells assessed as induction of apoptosis by measuring late apoptotic cells at 20 uM measured after 48 hrs by Annexin-V/propidium iodide staining based flow cytometry (reference value: 0.2%); assay type: functional
[25] = Immunosuppressive activity in concanavalin A stimulated BALB/c mouse lymph node cells assessed as induction of apoptosis by measuring early apoptotic cells at 10 uM measured after 48 hrs by Annexin-V/propidium iodide staining based flow cytometry (reference value: 0.1%); assay type: functional
[26] = organism: Mus musculus; experiment: Immunosuppressive activity in concanavalin A stimulated BALB/c mouse lymph node cells assessed as increase in ratio of Bax/Bcl2 level at 1 to 20 uM measured after 48 hrs by Western blotting analysis; assay type: functional; how it was run: as §1
[27] = Immunosuppressive activity in concanavalin A stimulated BALB/c mouse lymph node cells assessed as induction of apoptosis by measuring early apoptotic cells at 1 uM measured after 48 hrs by Annexin-V/propidium iodide staining based flow cytometry (reference value: 0.1%); assay type: functional

CO[C@]1(C)CC[C@@H]2[C@H]([C@H]3[C@H]1CC[C@]3(C)[C@@H](CC(C)C)c1c(O)c(C=O)c(O)c(C=O)c1O)C2(C)C
Ratio CC50/IC50 [1]: 8.5 | CC50 at 48 h [2]: 578 µM | IC50 [3]: 68.4 µM

CO[C@]1(C)CC[C@@H]2[C@H]([C@H]3[C@H]1CC[C@]3(C)[C@H](CC(C)C)c1c(O)c(C=O)c(O)c(C=O)c1O)C2(C)C
Ratio CC50/IC50 [1]: 15.7 | CC50 at 48 h [2]: 562 µM | IC50 [3]: 35.8 µM

CC(C)C[C@@H](c1c(O)c(C=O)c(O)c(C=O)c1O)C1CC[C@@H](C)C2=C[C@@H](C(C)(C)O)CC[C@@]21C (stereo partly drawn)
Ratio CC50/IC50 [1]: 14.2 | CC50 at 48 h [2]: 602 µM | IC50 [3]: 42.4 µM

CC(C)C[C@H]1c2c(O)c(C=O)c(O)c(C=O)c2O[C@]2(C)C=C[C@@](O)(C(C)C)CC12 (stereo partly drawn)
Activity [4]: 9.1% | Activity [5]: 19.3% | Activity [6]: 63.1% | Activity [7]: 32.3% | Ratio CC50/IC50 [1]: 56.3 | Activity [8]: 118 pg/mL | Activity [9]: 47.5% | Activity [10]: 18.3% | Activity [11]: Active | Activity [12]: 1% | Activity [13]: 4.2% | CC50 at 48 h [2]: 664 µM | Activity [14]: Active | inhibition [15]: Active | Activity [16]: 5.7% | Activity [17]: Active | Activity [18]: Active | Activity [19]: Active | Activity [20]: 68.9 pg/mL | Activity [21]: 99.7 pg/mL | Activity [22]: 52.5 pg/mL | Activity [23]: 347 pg/mL | Activity [24]: 31.7% | Activity [25]: 42.7% | Activity [26]: Active | IC50 [3]: 11.8 µM | Activity [27]: 25.1%

CC(C)C[C@@H](c1c(O)c(C=O)c(O)c(C=O)c1O)[C@@]1(C)CC[C@@H]2[C@@H]1[C@H]1[C@@H](CC[C@@]2(C)O)C1(C)C [MACROCARPAL A]
Ratio CC50/IC50 [1]: 29.2 | CC50 at 48 h [2]: 597 µM | IC50 [3]: 20.4 µM

COc1c(C)c(O)c(C)c(O)c1C(=O)CC(C)C
Ratio CC50/IC50 [1]: 5 | CC50 at 48 h [2]: 670 µM | IC50 [3]: 133 µM

C=C1CC[C@@H]2[C@H](C3C1CC[C@]3(C)C(CC(C)C)c1c(O)c(C=O)c(O)c(C=O)c1O)C2(C)C (stereo partly drawn)
Ratio CC50/IC50 [1]: 8.3 | CC50 at 48 h [2]: 541 µM | IC50 [3]: 69.6 µM

C/C1=C/[C@H]2[C@@H](CC[C@]3(C)Oc4c(C=O)c(O)c(C=O)c(O)c4[C@@H](CC(C)C)C3CC1)C2(C)C (stereo partly drawn)
Ratio CC50/IC50 [1]: 4.6 | CC50 at 48 h [2]: 600 µM | IC50 [3]: 129 µM

CC(C)CC(=O)c1c(O)c(C=O)c(O)c(C[C@@]2(C)CCC3C2[C@H]2[C@@H](CC[C@@]3(C)O)C2(C)C)c1O (stereo partly drawn)
Ratio CC50/IC50 [1]: 30.5 | CC50 at 48 h [2]: 554 µM | IC50 [3]: 18.2 µM

CC(C)CC(=O)c1c(O)c(C=O)c(O)c(C[C@H]2CC[C@H](C)C3=C[C@@H](C(C)(C)O)CC[C@@]32C)c1O
Ratio CC50/IC50 [1]: 30.2 | CC50 at 48 h [2]: 578 µM | IC50 [3]: 19.1 µM

CC(C)C[C@H](c1c(O)c(C=O)c(O)c(C=O)c1O)C1CC[C@@H](C)C2=C[C@@H](C(C)(C)O)CC[C@@]21C (stereo partly drawn)
Ratio CC50/IC50 [1]: 10.4 | CC50 at 48 h [2]: 544 µM | IC50 [3]: 52.3 µM

CC(C)C[C@H]1c2c(O)c(C=O)c(O)c(C=O)c2O[C@]23CC[C@@]1(C)C2[C@H]1[C@@H](CC[C@@H]3C)C1(C)C (stereo partly drawn)
Ratio CC50/IC50 [1]: 8.5 | CC50 at 48 h [2]: 588 µM | IC50 [3]: 69.3 µM

CC(C)C[C@H](c1c(O)c(C=O)c(O)c(C=O)c1O)[C@@]1(C)CC[C@@H]2[C@@H]1[C@H]1[C@@H](CC[C@@]2(C)O)C1(C)C [MACROCARPAL B]
Ratio CC50/IC50 [1]: 18.4 | CC50 at 48 h [2]: 570 µM | IC50 [3]: 31.2 µM

CC(C)CC(=O)c1c(O)c(C=O)c(O)c(C[C@H]2CC[C@@](C)(O)C3[C@H]4[C@@H](CC[C@@]32C)C4(C)C)c1O (stereo partly drawn)
Ratio CC50/IC50 [1]: 16.9 | CC50 at 48 h [2]: 598 µM | IC50 [3]: 35.3 µM

CC(C)C[C@@H](c1c(O)c(C=O)c(O)c(C=O)c1O)[C@@]1(C)C=C2C(C)CC[C@H](C(C)(C)O)C2CC1 (stereo partly drawn)
Ratio CC50/IC50 [1]: 14.5 | CC50 at 48 h [2]: 596 µM | IC50 [3]: 41.2 µM

CC(C)C[C@H](c1c(O)c(C=O)c(O)c(C=O)c1O)[C@@]1(C)CC[C@@H]2[C@@H]1[C@H]1[C@@H](CC[C@]2(C)O)C1(C)C
Ratio CC50/IC50 [1]: 22.7 | CC50 at 48 h [2]: 597 µM | IC50 [3]: 26.3 µM

CCC(C)C(=O)c1c(O)c(C)c(OC)c(C)c1O (stereo not drawn)
Ratio CC50/IC50 [1]: 8.9 | CC50 at 48 h [2]: 623 µM | IC50 [3]: 70.2 µM

CC(C)C[C@@H]1c2c(O)c(C=O)c(O)c(C=O)c2O[C@]2(C)C=C[C@@](O)(C(C)C)CC12 (stereo partly drawn)
Ratio CC50/IC50 [1]: 64.2 | CC50 at 48 h [2]: 656 µM | IC50 [3]: 10.2 µM
